# Data as given in ChEMBL document CHEMBL1126751, “Studies on quinazolines. 5. 2,3-dihydroimidazo[1,2-c]quinazoline derivatives: a novel class of potent and selective alpha 1-adrenoceptor antagonists and antihypertensive agents” (J Med Chem, 1993).
# Activity calls are given as the source filed them. The calls are words filed in the database; no cut-off is given here.
# Experiments:
# [1] = test system: Rattus norvegicus; assay: Blood pressure lowering activity in spontaneously hypertensive rats (SHR) after 1 hour of administration (iv) of dose of 4.0 mg/kg; Did not last more than 1/2 hr […]; assay type: functional, organism-based; set-up: dose 4 mg/kg
# [2] = test system: Rattus norvegicus; assay: Blood pressure lowering activity in spontaneously hypertensive rats (SHR) after 6 hour of administration (iv) of dose of 4.0 mg/kg; Did not last more than 1/2 hr […]; assay type: functional, organism-based; set-up: dose 4 mg/kg
# [3] = molecular target: T1, Adrenergic receptor alpha-1 (Rattus norvegicus, UniProt P15823+P23944+P43140); assay: Binding affinity against alpha-1 adrenergic receptor by measuring displacement of [3H]prazosin from rat brain cortex membranes (in vitro).; assay type: cell membranes, Membrane
# T1 sequence (P15823 whole entry): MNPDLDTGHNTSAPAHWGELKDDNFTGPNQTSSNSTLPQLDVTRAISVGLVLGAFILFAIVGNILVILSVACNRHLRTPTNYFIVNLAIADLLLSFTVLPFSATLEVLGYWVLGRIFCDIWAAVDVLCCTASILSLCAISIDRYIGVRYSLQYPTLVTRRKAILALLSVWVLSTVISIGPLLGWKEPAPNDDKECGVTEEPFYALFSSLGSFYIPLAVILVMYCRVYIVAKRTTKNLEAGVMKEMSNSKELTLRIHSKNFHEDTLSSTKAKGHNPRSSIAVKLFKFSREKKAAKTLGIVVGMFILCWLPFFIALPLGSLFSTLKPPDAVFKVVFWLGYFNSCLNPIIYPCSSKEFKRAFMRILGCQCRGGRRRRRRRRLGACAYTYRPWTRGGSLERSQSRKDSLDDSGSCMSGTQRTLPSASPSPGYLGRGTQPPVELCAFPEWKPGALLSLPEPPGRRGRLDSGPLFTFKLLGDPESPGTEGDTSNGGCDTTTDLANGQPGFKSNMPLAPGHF
# T1 sequence (P23944 whole entry): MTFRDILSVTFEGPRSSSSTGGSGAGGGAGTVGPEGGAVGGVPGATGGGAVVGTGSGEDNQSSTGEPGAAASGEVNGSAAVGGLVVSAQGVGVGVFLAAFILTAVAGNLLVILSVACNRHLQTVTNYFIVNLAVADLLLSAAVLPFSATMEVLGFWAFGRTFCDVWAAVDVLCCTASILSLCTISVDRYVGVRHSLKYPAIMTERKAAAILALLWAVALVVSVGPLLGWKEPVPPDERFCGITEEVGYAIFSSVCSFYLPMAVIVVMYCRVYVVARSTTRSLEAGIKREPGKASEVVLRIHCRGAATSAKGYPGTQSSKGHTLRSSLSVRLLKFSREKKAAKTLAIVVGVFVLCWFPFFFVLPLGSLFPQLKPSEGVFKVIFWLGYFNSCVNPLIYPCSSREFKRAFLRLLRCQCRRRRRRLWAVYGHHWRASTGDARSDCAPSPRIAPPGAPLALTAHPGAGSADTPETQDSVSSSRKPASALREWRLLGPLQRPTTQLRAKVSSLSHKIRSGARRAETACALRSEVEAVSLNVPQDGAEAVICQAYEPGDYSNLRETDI
# T1 sequence (P43140 whole entry): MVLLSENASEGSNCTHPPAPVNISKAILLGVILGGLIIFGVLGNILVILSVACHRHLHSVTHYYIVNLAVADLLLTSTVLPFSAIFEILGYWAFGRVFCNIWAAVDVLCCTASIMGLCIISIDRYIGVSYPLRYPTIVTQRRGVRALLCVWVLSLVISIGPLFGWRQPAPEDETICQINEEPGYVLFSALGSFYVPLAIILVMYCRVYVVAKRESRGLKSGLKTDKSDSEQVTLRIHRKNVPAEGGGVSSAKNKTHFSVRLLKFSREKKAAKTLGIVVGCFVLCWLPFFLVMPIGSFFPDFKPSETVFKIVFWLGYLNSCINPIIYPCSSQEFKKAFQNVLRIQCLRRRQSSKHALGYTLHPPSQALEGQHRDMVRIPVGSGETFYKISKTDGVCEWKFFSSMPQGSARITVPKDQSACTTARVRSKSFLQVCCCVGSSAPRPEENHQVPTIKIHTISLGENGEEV
# [4] = test system: Rattus norvegicus; assay: Blood pressure lowering activity in spontaneously hypertensive rats (SHR) after 1 hour of administration (iv) of dose of 0.5 mg/kg; Did not last more than 1/2 hr […]; assay type: functional, organism-based; set-up: dose 0.5 mg/kg
# [5] = molecular target: T2, Adrenergic receptor alpha-2 (Rattus norvegicus, UniProt P22086+P19328+P22909); assay: Binding affinity against alpha-2 adrenergic receptor by measuring displacement of [3H]clonidine from rat brain cortex membranes (in vitro).; assay type: cell membranes, Membrane
# T2 sequence (P22086 whole entry): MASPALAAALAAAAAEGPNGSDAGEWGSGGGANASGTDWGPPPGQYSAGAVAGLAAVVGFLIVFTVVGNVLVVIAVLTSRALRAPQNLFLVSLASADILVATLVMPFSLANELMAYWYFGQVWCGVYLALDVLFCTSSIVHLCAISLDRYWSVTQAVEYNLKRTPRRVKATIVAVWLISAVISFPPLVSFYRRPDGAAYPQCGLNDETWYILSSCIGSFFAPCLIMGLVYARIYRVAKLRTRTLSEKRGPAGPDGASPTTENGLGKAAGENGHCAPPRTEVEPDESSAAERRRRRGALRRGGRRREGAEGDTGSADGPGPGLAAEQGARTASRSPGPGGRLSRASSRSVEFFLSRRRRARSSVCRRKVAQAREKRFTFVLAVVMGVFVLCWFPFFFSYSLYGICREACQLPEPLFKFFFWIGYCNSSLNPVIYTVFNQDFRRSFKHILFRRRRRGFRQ
# T2 sequence (P19328 whole entry): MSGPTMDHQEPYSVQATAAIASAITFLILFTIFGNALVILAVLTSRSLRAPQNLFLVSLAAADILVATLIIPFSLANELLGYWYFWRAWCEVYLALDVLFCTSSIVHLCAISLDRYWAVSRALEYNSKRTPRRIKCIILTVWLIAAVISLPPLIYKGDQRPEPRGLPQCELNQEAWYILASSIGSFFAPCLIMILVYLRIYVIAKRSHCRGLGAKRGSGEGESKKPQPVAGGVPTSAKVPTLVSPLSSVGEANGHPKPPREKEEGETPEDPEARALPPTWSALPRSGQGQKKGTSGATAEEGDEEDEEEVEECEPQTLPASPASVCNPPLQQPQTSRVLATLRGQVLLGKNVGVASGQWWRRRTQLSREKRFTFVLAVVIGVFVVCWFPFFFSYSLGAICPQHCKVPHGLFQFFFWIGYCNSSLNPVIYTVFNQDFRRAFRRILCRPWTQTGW
# T2 sequence (P22909 whole entry): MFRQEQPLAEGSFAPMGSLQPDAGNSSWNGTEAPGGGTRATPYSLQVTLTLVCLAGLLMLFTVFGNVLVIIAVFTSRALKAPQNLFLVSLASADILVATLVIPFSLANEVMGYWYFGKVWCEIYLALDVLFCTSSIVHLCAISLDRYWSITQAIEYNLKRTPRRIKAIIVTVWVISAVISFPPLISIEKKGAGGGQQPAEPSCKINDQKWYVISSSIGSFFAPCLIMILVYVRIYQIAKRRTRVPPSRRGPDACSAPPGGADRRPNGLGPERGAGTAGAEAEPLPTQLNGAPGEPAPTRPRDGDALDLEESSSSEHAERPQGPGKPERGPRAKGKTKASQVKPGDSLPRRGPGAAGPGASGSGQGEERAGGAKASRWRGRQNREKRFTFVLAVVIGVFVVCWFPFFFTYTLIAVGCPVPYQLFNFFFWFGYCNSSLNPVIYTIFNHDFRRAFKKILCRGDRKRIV
# [6] = test system: Rattus norvegicus; assay: Blood pressure lowering activity in spontaneously hypertensive rats (SHR) after 6 hours of administration (iv) of dose of 0.5 mg/kg; Did not last more than 1/2 hr […]; assay type: functional, organism-based; set-up: dose 0.5 mg/kg
# [7] = test system: Rattus norvegicus; assay: Blood pressure lowering activity in spontaneously hypertensive rats (SHR) after 6 hours of administration (iv) of dose of 1.0 mg/kg […]; assay type: functional
# [8] = test system: Rattus norvegicus; assay: Blood pressure lowering activity in spontaneously hypertensive rats (SHR) after 1 hour of administration (iv) of dose of 1.0 mg/kg […]; assay type: functional
# [9] = test system: Rattus norvegicus; assay: Blood pressure lowering activity in spontaneously hypertensive rats (SHR) after 1 hour of administration (iv) of dose of 2.0 mg/kg […]; assay type: functional
# [10] = test system: Rattus norvegicus; assay: Blood pressure lowering activity in spontaneously hypertensive rats (SHR) after 6 hours of administration (iv) of dose of 2.0 mg/kg […]; assay type: functional
# [11] = test system: Rattus norvegicus; assay: Blood pressure lowering activity in spontaneously hypertensive rats (SHR) after 1 hour of administration (iv) of dose of 0.5 mg/kg […]; assay type: functional
# [12] = test system: Rattus norvegicus; assay: Blood pressure lowering activity in spontaneously hypertensive rats (SHR) after 6 hours of administration (iv) of dose of 0.5 mg/kg […]; assay type: functional
# [13] = test system: Rattus norvegicus; assay: Blood pressure lowering activity in spontaneously hypertensive rats (SHR) after 1 hour of administration (iv) of dose of 1.0 mg/kg; assay type: functional
# [14] = test system: Rattus norvegicus; assay: Inhibitory concentration against 5-HT in conscious spontaneously […] rats (SHR); assay type: functional, organism-based
# [15] = test system: Rattus norvegicus; assay: Blood pressure lowering activity in spontaneously hypertensive rats (SHR) after 6 hours of administration (iv) of dose of 0.5 mg/kg; assay type: functional
# [16] = test system: Rattus norvegicus; assay: Blood pressure lowering activity in spontaneously hypertensive rats (SHR) after 6 hours of administration (iv) of dose of 1.0 mg/kg; assay type: functional
# [17] = test system: Rattus norvegicus; assay: Inhibitory concentration against phenylephrine in conscious spontaneously […] rats (SHR); assay type: functional, organism-based
# [18] = molecular target: T1, Adrenergic receptor alpha-1; assay: Alpha-1-antagonistic activity against phenylephrine in rat aorta; assay type: functional, tissue-based
# [19] = test system: Rattus norvegicus; assay: Blood pressure lowering activity in spontaneously hypertensive rats (SHR) after 1 hour of administration (iv) of dose of 0.5 mg/kg; assay type: functional
# [20] = test system: Rattus norvegicus; assay: Blood pressure lowering activity in spontaneously hypertensive rats (SHR) after 6 hours of administration (iv) of dose of 0.25 mg/kg; assay type: functional
# Summary of the method: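 Anesthetized spontaneously hypertensive rats of either sex, 250–300 g (pentobarbital sodium 40–50 mg/kg ip). Compound given iv via cannulated femoral vein. Arterial pressure recorded via right femoral artery cannula with pressure transducer, body temperature held at 37.5 °C. Value is maximum change in mean blood pressure (mmHg) at the time point. Groups of four to six animals.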
# [21] = test system: Rattus norvegicus; assay: Blood pressure lowering in spontaneously hypertensive rats (SHR) after 1 hour of administration (iv) of dose of 4.0 mg/kg […]; assay type: functional
# [22] = molecular target: T1, Adrenergic receptor alpha-1; assay: Alpha-1 antagonistic activity against phenylephrine in rat aorta; assay type: functional, tissue-based
smiles,measurement,setting,value
COc1ccc(N2CCN(CC3CN4C(=O)Nc5ccccc5C4=N3)CC2)cc1 (stereo not drawn),MBP,[1],inactive
same,MBP,[2],inactive
same,Ki,[3],> 100 nM
COc1ccccc1N1CCN(CC2CN=C3c4ccccc4NC(=O)N32)CC1 (stereo not drawn),MBP,[4],inactive
same,Ki,[5],593 nM
same,Ki,[3],0.21 nM
same,MBP,[6],inactive
CN1C(=O)N2C(=NCC2CN2CCN(c3ccccc3)CC2)c2ccccc21 (stereo not drawn),MBP,[7],-20 mmHg
same,MBP,[8],-23.3 mmHg
same,Ki,[3],15 nM
CN1C(=O)N2C(=NCC2CN2CCN(c3ccccc3Cl)CC2)c2ccccc21 (stereo not drawn),MBP,[9],-24 mmHg
same,Ki,[5],810 nM
same,MBP,[10],-14 mmHg
same,MBP,[11],-8.3 mmHg
same,MBP,[12],-5.9 mmHg
same,Ki,[3],0.068 nM
O=C1Nc2ccccc2C2=NC(CN3CCN(c4ccccc4)CC3)CN12 (stereo not drawn),MBP,[13],-57.5 mmHg
same,IC50,[14],0.36 nM
same,MBP,[15],-32.5 mmHg
same,MBP,[16],-44.5 mmHg
same,Ki,[5],3860 nM
same,IC50,[17],0.44 nM
same,pA2,[18],9.82
same,MBP,[19],-49.3 mmHg
same,Ki,[3],2.01 nM
same,MBP,[20],-8.75 mmHg
O=C1Nc2ccccc2C2=NC(CN3CCN(Cc4ccccc4)CC3)CN12 (stereo not drawn),MBP,[21],-43.7 mmHg
same,Ki,[5],> 10000 nM
same,Ki,[3],850 nM
O=C1Nc2ccccc2C2=NC(CN3CCN(c4ccccc4Cl)CC3)CN12 (stereo not drawn),MBP,[13],-40.7 mmHg
same,MBP,[15],-5.7 mmHg
same,MBP,[16],-12.6 mmHg
same,Ki,[5],3166 nM
same,MBP,[19],-25.5 mmHg
same,Ki,[3],1.1 nM
O=C(c1ccc(F)cc1)C1CCN(CCn2c(=O)[nH]c3ccccc3c2=O)CC1 [KETANSERIN],IC50,[14],27.8 nM
same,IC50,[17],5.73 nM
COc1ccccc1N1CCN(CCn2c(=O)[nH]c3ccccc3c2=O)CC1,pA2,[22],9.63
same,Ki,[5],1599 nM
same,MBP,[11],-33.9 mmHg
same,MBP,[12],-31.7 mmHg
same,Ki,[3],0.25 nM
COc1ccccc1N1CCN(CC2CN3C(=O)Nc4ccccc4C3=N2)CC1 (stereo not drawn),MBP,[15],-18.8 mmHg
same,Ki,[5],3450 nM
same,MBP,[19],-20 mmHg
same,Ki,[3],1.3 nM
CN1C(=O)N2CC(CN3CCN(c4ccccc4)CC3)N=C2c2ccccc21 (stereo not drawn),MBP,[4],inactive
same,Ki,[5],3334 nM
same,Ki,[3],10.5 nM
same,MBP,[6],inactive
O=C1Nc2ccccc2C2=NC(CN3CCN(Cc4ccc5c(c4)OCO5)CC3)CN12 (stereo not drawn),MBP,[1],inactive
same,MBP,[2],inactive
same,Ki,[3],> 100 nM
